Compound activity: PubChem BioAssay, Broad Institute
Only some compounds are listed: those with a hit (about 3.1% of all), similar ones and a draw of the others.
Cneo AK release: Cryptococcus neoformans cell lysis inducers, primary screen, AK release luminescence, single concentration. C. neoformans lysis, adenylate kinase release luminescence, 4 h; normalised: neutral wells 0, clomiphene wells 100. lysis activity, % at 15 µM. actives 0.2% (n = 360,000). AID 651654, 2012;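 active means mean lysis activity across replicates of at least 80%, whatever share of replicates individually reach that level; inactive means mean lysis activity below 80%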
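read-out = cell lysis signal | test system = log-phase Cryptococcus neoformans yeast cells | input = cells at 5 × 10^6 per mL | medium = fresh YPD growth medium | signal = luminescent adenylate kinase detection reagent | timing = 4 h at 37 °C static, read 1 h later | dosing = single dose | controls = Clomiphene as positive lysis control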
miR-122 sensor: miR-122 Renilla sensor signal increase in Huh7, primary screen, miR-122 inhibitor project, cell-based, single point, plate reader. Huh7 miR-122 Renilla luciferase sensor, 48 h; neutral wells = 0, positive control = 100. activation (reporter increase), % at 12.5 µM. actives 0.3% (n = 340,000). AID 602342, 2012;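 active means mean replicate activation score at least 90 and every replicate individually at or above 90; inconclusive means only one of the two criteria met; inactive means neither criterion met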;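 further: higher luciferase means less miR-122 activity so hits act as miR-122 inhibitors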
DENV2 CPE: inhibitors of DENV2 cytopathic effect, primary screen, cell-based, plate reader, single concentration. actives 1.7% (n = 350,000). CPE inhibition, % at 9.99 µM. DENV2-infected cells, cytopathic effect rescue; in the data active means CPE inhibition above about 20%, passing the limit was not always enough; inconclusive means no clear call, values can overlap the other calls; tested in BHK-21 cells;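 further: 0% = median of neutral control wells and 100% = median of positive control wells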
Ecoli rRNA inh: reduced GFP signal of wild-type E. coli, primary screen, bacterial rRNA inhibitor project, GFP/RFP fluorescence, OD600, single point | E. coli WT GFP vs humanized-ribosome RFP mutants, 24 h; stronger effect = lower value; DMSO median 0, no signal -100 | GFP signal change (wild-type ribosome), % (no concentration beside the values) | actives 1.6% (n = 350,000);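 active means significant combined selectivity score with lowered wild-type GFP, culture density cut under 30%, mutant RFP and density less affected; inactive means any of these conditions unmet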
E-sel inducer: E-selectin induction in HUVECs, primary screen, imaging, HUVEC, immunofluorescence imaging, single point; P16581; normalized: neutral wells 0, TNF-alpha wells 100; activation, % at 7.58 µM; actives 0.37% (n = 260,000);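 active means mean E-selectin-positive cell signal at least 10% of the positive control, reached in at least 60% of replicates, without over 20% cell loss; inconclusive means no rule given, readout overlaps actives, possibly toxicity-flagged; inactive means the rest, including those meeting only one limit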
Target sequence (P16581 whole entry, looked up): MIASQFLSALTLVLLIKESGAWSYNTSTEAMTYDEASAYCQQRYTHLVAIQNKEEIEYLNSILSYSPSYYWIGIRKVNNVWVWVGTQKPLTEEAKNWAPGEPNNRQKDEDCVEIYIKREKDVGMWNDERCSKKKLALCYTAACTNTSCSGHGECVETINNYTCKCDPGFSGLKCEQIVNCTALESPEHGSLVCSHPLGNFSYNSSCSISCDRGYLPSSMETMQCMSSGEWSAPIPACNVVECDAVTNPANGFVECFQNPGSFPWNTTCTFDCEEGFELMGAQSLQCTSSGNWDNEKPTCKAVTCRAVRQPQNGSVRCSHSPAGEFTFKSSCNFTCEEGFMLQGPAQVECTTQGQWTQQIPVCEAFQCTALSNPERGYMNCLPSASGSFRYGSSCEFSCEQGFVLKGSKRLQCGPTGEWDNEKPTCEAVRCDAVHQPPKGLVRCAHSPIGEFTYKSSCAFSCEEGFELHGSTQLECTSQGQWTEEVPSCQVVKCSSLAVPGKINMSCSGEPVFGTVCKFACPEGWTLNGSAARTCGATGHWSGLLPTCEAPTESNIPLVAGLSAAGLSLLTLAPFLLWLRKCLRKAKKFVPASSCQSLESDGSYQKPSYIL
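Test system: HUVEC; input: 3,000 HUVEC/well; measured by: immunofluorescence imaging; read-out: % PE-positive cells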
* marks the source's active call; other numbers are inactive results; ? = inconclusive; . = not tested or not shown; [ ] = another dose, or the depositor's remark.

SMILES	Cneo AK release	miR-122 sensor	DENV2 CPE	Ecoli rRNA inh	E-sel inducer
CN1CCN(C(=O)CSc2nc3c(c(=O)n(C)c(=O)n3C)n2C)CC1	0	5	-1	5	.
C[C@@H]1CN([C@@H](C)CO)S(=O)(=O)c2ccc(C#Cc3ccccn3)cc2O[C@H]1CN(C)Cc1ccccc1	101*	6[16.7 µM]	.	-7	0
CO[C@@H]1CN(C)C(=O)c2cc(NC(=O)Nc3ccccc3F)ccc2OC[C@H](C)N(CC2CC2)C[C@H]1C	58	.	-1	-3	0
CC(C)CN1CCCC(N2CCN(c3cccc(Cl)c3)CC2)C1 (stereo not drawn)	-1	2	27*	-4	.
O=C(Nc1ccccc1N1CCCC1)c1ccc([N+](=O)[O-])o1	-2	13	-1	-10	.
C[C@@H]1CN(C)C(=O)Cc2cc(NS(C)(=O)=O)ccc2O[C@H]1CN(C)S(C)(=O)=O	.	.	.	-1	.
CC(C)CC#Cc1ccc2c(c1)O[C@@H](CN(C)C(=O)CN(C)C)[C@@H](C)CN([C@@H](C)CO)S2(=O)=O	45	4[16.7 µM]	-8	6	0
CC(C)CC(CO)NS(=O)(=O)c1cccc(Cl)c1F (stereo not drawn)	2	-14	-2	-5	0
CCNC(=O)C[C@@H]1CC[C@@H]2[C@@H](COc3ccc(NC(=O)c4cccs4)cc3C(=O)N2C)O1	-1	-3[16.7 µM]	3	1	0
O=c1[nH]c2c(cnn2-c2ccc(Cl)cc2)c(=O)n1-c1cccc(Cl)c1	.	.	1	-35*	0
Cc1cc(C)c(S(=O)(=O)Nc2ccc3c4c(cccc24)CC3)c(C)c1	0	111*	.	.	.
CC(C)NC(=O)N(C)C[C@@H]1Oc2cc(C3=CCCC3)ccc2S(=O)(=O)N([C@H](C)CO)C[C@@H]1C	-1	3[16.7 µM]	47*	0	0
C[C@H]1CN([C@@H](C)CO)C(=O)c2cc(NC(=O)C3CCCCC3)ccc2O[C@@H]1CN(C)S(C)(=O)=O	-2	-2[16.7 µM]	0	1	-4
O=C(Nc1ccc(S(=O)(=O)Nc2ncccn2)cc1)c1cnc(Cl)c(Cl)c1	.	.	-5	27	6
C[C@@H]1CN([C@H](C)CO)C(=O)c2cc(NS(=O)(=O)c3ccc(Cl)cc3)ccc2O[C@H]1CN(C)Cc1ccccc1	2	3[16.7 µM]	-2	-8	.
CSc1nnc(-c2cc(Br)ccc2N=Cc2c(C)[nH]n(-c3ccccc3)c2=O)c(=O)[nH]1	.	.	-3	-25*	.
Cc1noc(C)c1NC(=O)N(C)C[C@H]1OCCCC[C@H](C)Oc2ccc(NC(=O)NC3CCCCC3)cc2C(=O)N([C@@H](C)CO)C[C@@H]1C	-1	6[16.7 µM]	28*	3	.
CCOc1ccc2nc(NC(=O)CN3CCN(C)CC3)sc2c1	-3	2	.	.	.
COc1ccc(CNC(=O)C[C@H]2C[C@H]3c4cc(NS(=O)(=O)c5ccc(F)cc5)ccc4O[C@H]3[C@H](CO)O2)cc1	-3	34[16.7 µM]	0	5	0
Cc1c(C(=O)Nc2cccc(F)c2)cnn1-c1ccccc1	-7	-3	50*	-6	.
CO[C@@H]1CN(C)C(=O)c2cc(NC(=O)C3CCC3)ccc2OC[C@@H](C)N(C)C[C@@H]1C	.	.	.	0	0
CCCNC(=O)C[C@H]1CC[C@@H]2[C@H](COc3ccc(NC(=O)c4cccc(Cl)c4)cc3C(=O)N2C)O1	0	15[16.7 µM]	3	-2	0
COc1ccc(OC)c(S(=O)(=O)N2CCN(c3c(C)cccc3C)CC2)c1	-4	-2	27*	-1	0
C[C@@H]1CN([C@H](C)CO)C(=O)c2cc(NC(=O)Nc3ccc(F)cc3)ccc2O[C@@H]1CN(C)Cc1ccccc1	-1	14[16.7 µM]	-4	-1	0
O=C(Nc1cscc1S(=O)(=O)c1ccc(Cl)cc1)c1ccccc1Cl	0	7	0	-20	.
OC[C@H]1[C@@H](c2ccc(-c3ccc(F)cc3)cc2)[C@H]2CN(Cc3ccncc3)CCCCN21	1	0[16.7 µM]	28*	0	0
COc1ccc2c3c([nH]c2c1)[C@H](CO)N(C(=O)CN1CCOCC1)CC31CCN(C(C)=O)CC1	.	.	5	5	0
COc1ccc(C(=O)C[C@@H]2OC[C@H](C)N2S(=O)(=O)c2ccc(C)cc2)cc1OC	.	.	57*	-8	0
COc1ccc2nc(-n3c(O)c(C4=c5ccccc5=NC4=O)[nH]c3=S)sc2c1	5	-5	1	-44*	0
C[C@H]1CN([C@@H](C)CO)C(=O)c2c(c3ccccc3n2C)-c2ccccc2CO[C@@H]1CN(C)Cc1cccc(O)c1	.	.	5	-6	0
